# This is a sample that favours compounds with a hit; in the whole collection about 1.9% have one here.
# HDAC3 inh: inhibitors of human histone deacetylase 3; O15379; inhibition, % at 8.3 µM; AID 2718; recombinant HDAC3, fluorogenic peptide/trypsin coupled, fluorescence; 320,000 tested, 0.15% active; in the data active means inhibition above about 26%, passing the limit was not always enough; inconclusive means no clear call, values can overlap the other calls
# RanGTP-Impb inh: disruptors of Ran-importin-beta complex formation – biochemical, FRET, CFP-Ran, YFP-importin-beta, homogeneous, primary screen; cell-free CFP-Ran/YFP-importin-beta FRET ratio; inhibition, % (no concentration beside the values); 300,000 tested, 1.1% active;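 active means more than half of the replicate wells show a fall in the fluorescence ratio signal beyond about 16%, limit read from the data, passing the limit was not always enough; inconclusive means exactly half of the replicate wells pass the set limit; inactive means fewer than half of replicates pass the limit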;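 further: 0% = DMSO wells and 100% = Ran loaded with GDP instead of GTP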
# CaV13 ICDI inh: Primary screen for inhibitors of IQ motif and Ca2+-dependent inactivation inhibitor domain binding in CACNA1D, Förster resonance energy transfer in living cells, …; HEK cells, CFP/YFP FRET ICDI-IQ, plate reader, 10 min; percent FRET-ratio fall versus neutral wells; inhibition, % at 12.3 µM; 340,000 tested, 0.098% active;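 active means mean replicate inhibition of at least 30% and at least 1% of replicates passing that level; inconclusive means only one of the two criteria is met; inactive means neither criterion is met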;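 further: 0% = median of the neutral control wells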
# LANA-H2B inh: blocks KSHV LANA binding to histone H2A/H2B; Q9QR71; cell-free LANA-H2A/H2B peptide, fluorescence polarization; inhibition, % (concentration not given with the values); 320,000 tested, 0.6% active; in the data active means inhibition mostly above about 10%, no sharp cut-off; inactive means mostly below about 6.7%
# Target sequence (Q9QR71 whole entry, looked up): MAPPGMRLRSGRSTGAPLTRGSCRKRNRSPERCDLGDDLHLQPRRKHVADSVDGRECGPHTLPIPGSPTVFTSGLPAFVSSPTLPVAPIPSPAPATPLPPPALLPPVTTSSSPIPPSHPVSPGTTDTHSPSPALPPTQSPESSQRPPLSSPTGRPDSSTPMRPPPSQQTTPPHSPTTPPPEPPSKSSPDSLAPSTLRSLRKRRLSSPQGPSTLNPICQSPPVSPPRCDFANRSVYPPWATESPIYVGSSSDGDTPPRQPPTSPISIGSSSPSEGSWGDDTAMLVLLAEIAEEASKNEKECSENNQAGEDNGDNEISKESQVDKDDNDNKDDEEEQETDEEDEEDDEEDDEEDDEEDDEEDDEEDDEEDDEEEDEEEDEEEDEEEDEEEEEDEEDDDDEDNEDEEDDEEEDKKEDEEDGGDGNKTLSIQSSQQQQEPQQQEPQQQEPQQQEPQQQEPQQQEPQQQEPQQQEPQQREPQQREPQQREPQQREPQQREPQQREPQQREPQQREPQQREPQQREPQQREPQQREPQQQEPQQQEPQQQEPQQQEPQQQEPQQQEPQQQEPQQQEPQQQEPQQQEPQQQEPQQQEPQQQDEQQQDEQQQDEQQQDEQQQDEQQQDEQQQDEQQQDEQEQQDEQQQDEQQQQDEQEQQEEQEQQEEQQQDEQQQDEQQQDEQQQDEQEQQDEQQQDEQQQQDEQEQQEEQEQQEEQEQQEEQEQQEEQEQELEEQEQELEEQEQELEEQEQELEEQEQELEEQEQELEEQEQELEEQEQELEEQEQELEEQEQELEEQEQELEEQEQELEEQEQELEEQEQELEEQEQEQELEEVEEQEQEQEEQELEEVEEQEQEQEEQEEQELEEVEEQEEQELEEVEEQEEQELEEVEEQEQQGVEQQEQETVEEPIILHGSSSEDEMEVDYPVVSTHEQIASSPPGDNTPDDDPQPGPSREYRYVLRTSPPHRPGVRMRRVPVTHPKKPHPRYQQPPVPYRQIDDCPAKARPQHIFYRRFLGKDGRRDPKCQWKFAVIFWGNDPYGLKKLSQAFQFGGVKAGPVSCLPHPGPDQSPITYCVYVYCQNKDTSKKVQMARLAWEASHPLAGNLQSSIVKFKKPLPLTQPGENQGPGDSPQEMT
# Runt-SMMHC FRET: blocks binding of human RUNX1 Runt domain to CBFb-SMMHC | Q01196+Q13951 | Cerulean-Runt/Venus-CBFb-SMMHC FRET ratio 530/480, 1 h | inhibition, % at 20 µM | 220,000 tested, 0.74% active;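 active means mean inhibition across duplicate retests at 20 µM reaching about 50%, limit read from the data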;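 further: 0% = DMSO wells and 100% = wells with excess untagged CBFb-SMMHC; inhibitors lower the FRET ratio by blocking Runt binding to CBFb-SMMHC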
# Runt-CBFb FRET: inhibitors of human RUNX1 Runt domain binding to CBFb; Q01196+Q13951; Cerulean-Runt/Venus-CBFb FRET ratio 530/480, 1 h; inhibition, % at 20 µM; 220,000 tested, 0.46% active;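 active means inhibition over about 50% at 20 µM in the single-dose screen, limit read from the data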;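 further: 0% = DMSO wells and 100% = excess unlabeled CBFb competitor control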
#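 Measured by: fluorescence energy transfer, 422 nm excitation, 530/480 nm emission; Assay system: Cerulean-Runt domain; Medium: Tris pH 7.5 buffer with BSA; Measure: loss of energy transfer signal; Controls: 5 µM unlabeled CBFb as full-inhibition high control; Incubation: protein complex preformed 1 h, compound exposure 1 h, room temperature, dark.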
# Active calls of the source: *; u = inconclusive; x = no result given; + = active, no number.
SMILES,HDAC3 inh,RanGTP-Impb inh,CaV13 ICDI inh,LANA-H2B inh,Runt-SMMHC FRET,Runt-CBFb FRET
COc1ccccc1NC(=O)/C(=C\c1cccs1)NC(=O)c1ccco1,4,-2,-3,+,-3,1
COc1ccc(C(CC(=O)c2ccccc2)CC(=O)c2ccccc2)cc1OC,3,-5,7,-2,-1,-6
COc1cc(/C=C2\N=C(c3ccccc3)OC2=O)ccc1OC(C)=O,0,0,-20,5,x,x
O=C1Nc2ccccc2Nc2ncccc21,-10,1,-5,15*,2,-1
CCn1nc(NS(=O)(=O)c2ccc([N+](=O)[O-])cc2)c2cc3cccc(C)c3nc21,-2,-1,-2,4,x,x
COc1ccccc1CN1Cc2ccccc2Oc2ccccc2S1(=O)=O,x,x,-5,x,x,x
COc1cc(C2C(C#N)=C(N)Oc3cc(O)ccc32)cc2c1OCO2 (stereo not given),8,42*,x,2,41,11
N#Cc1ccc(/C=C\c2nccc3c2[nH]c2ccccc23)cc1,-1,103*,38*,-10,90,17
O=c1c(-c2ccccc2)c(O)c2cccc3c2n1CCC3,-10,-1,x,20*,-5,0
CCCCOc1ccccc1C(=O)NCCCCCC(=O)O,4,4,x,0,4,-1
N#Cc1c(NC(=O)CSc2nnc(-c3ccncc3)n2CC2CCCO2)sc2c1CCCC2 (stereo not given),4,1,x,5,-1,-7
COc1ccc(CCNC(=O)COc2ncnc3ccccc23)cc1,10,0,0,4,0,-2
CC(C)N1CCc2c(sc(NC(=O)c3ccc(S(=O)(=O)N4CCc5ccccc54)cc3)c2C(N)=O)C1,0,90*,x,-24,26,-14
Cc1onc(-c2c(F)cccc2Cl)c1C(=O)N1CCc2ccccc21,5,-1,-3,66*,0,-1
CCn1cc(C(=O)OCC(=O)N(C)Cc2ccccc2)c(=O)c2ccc(C)nc21,0,3,-3,61*,1,-1
O=C(COC(=O)Cc1cccc(C(F)(F)F)c1)Nc1ccc2c(c1)OCCO2,5,-1,2,146*,0,-4
COC(=O)C1=C(C(=O)OC)C2C(C)=CC(C)=CN2C(C(=O)OC)=C1C(=O)OC (stereo not given),-2,72*,-2,-1,9,2
COc1ccccc1C(=O)Nc1ccc(-c2nnc(SCC(=O)O)n2C)cc1,-8,20*,-4,2,-5,2
CCOC(=O)C1=C(C)NC2=C(C(=O)CC(C)(C)C2)C1c1cccc(C)n1 (stereo not given),-12,u,-5,3,88*,37
COc1ccc(C(Sc2ccccc2)c2ccccc2)cc1OC (stereo not given),5,-2,-5,12*,x,x
CN(C)C(CNC(=O)CCS(=O)(=O)c1ccccc1)c1ccccc1 (stereo not given),-1,3,-18,4,x,x
COCCNC(=O)c1c(N)n(/N=C/c2cccs2)c2nc3ccccc3nc12,-1,95*,-1,1,24,62*
CCN(CC)CC(=O)Nc1scc2c1c(=O)oc1ccccc12,3,-5,-5,-8,-3,3
Cc1ccc2nc3c(cc(S(=O)(=O)c4ccccc4)c(=N)n3Cc3ccco3)c(=O)n2c1,4,u,+,1,92*,19
O=C(NCCN1CCOCC1)c1cc(-c2ccc(F)cc2)on1,-4,-1,-4,182*,-4,-1
SMILES,HDAC3 inh,RanGTP-Impb inh,CaV13 ICDI inh,LANA-H2B inh,Runt-SMMHC FRET,Runt-CBFb FRET
NC(=O)c1ccccc1OCC(=O)NS(=O)(=O)c1ccc(Cl)cc1,1,2,-9,-5,2,0
Cc1ccc(C(=O)CSc2ncnc3sc4c(c23)CCCC4)cc1,-4,-4,x,2,1,x
CCOc1cccc(NC(=O)/C(C#N)=C\c2cn(CC(=O)O)c3ccccc23)c1,9,28*,-18,6,x,x
Cc1nc2ccccn2c1C(=O)NNS(=O)(=O)c1ccc(Cl)cc1,-11,1,-4,-1,-1,0
CC(C)Cc1csc(NC(=O)c2ccc(Cl)cc2)c1C(=O)O,3,-2,-5,-2,-2,1
CCOCCCNC(=O)c1c(N)n(-c2ccc(S(N)(=O)=O)cc2)c2nc3ccccc3nc12,-10,u,x,-4,58*,35
CCN(CC)CCN1C(=O)C(=O)/C(=C(/O)c2cccc(OC)c2)C1c1ccccn1 (stereo not given),5,43*,-4,4,-5,1
O=Cc1ccc(O)c2ncccc12,x,9,x,x,74*,43
COc1ccc(C2C(C#N)=C(N)Oc3cc(O)ccc32)cc1 (stereo not given),x,x,-1,x,x,x
O=C(Cn1cnc2ccccc21)N/N=C/c1cccnc1,6,6,-1,-4,-3,4
O=C(O)C(=O)/C(=C\c1cccc(Cl)c1)c1ccc2ccccc2n1,2,-9,-2,1,37,6
NC(=O)c1ccc(NC(=O)C2CC(=O)N(c3ccc4c(c3)OCCO4)C2)cc1 (stereo not given),-2,x,-2,-1,x,x
CS(=O)(=O)c1ccc(C(=O)N(Cc2ccccc2)c2ccccc2)cc1,0,-5,-3,2,x,x
COc1ccc(C2C(C#N)=C(N)SC(N)=C2C#N)cc1OC,16,48*,-8,1,12,13
COc1c(Br)cc2c(C)c(C(=O)O)oc2c1Br,-1,3,-15,-1,-4,-1
Cc1ccc(S(=O)(=O)c2nc(-c3ccco3)oc2SCC(=O)NCC2CCCO2)cc1 (stereo not given),-2,-2,-8,1,-2,-3
N#C/C(=C\c1ccc(N2CCOCC2)o1)C(=O)NCC1CCCO1 (stereo not given),13,12,-4,-38,10,10
Cc1cc(O)c(C(C)C)cc1C1(c2cc(C(C)C)c(O)cc2C)OC(=O)c2ccccc21,1,9,-4,15*,1,1
C=CCNC(=O)CN(c1ccc(F)c(Cl)c1)S(C)(=O)=O,-4,-3,-7,-1,-2,2
Cc1ccc(Nc2c(-c3ccco3)nc3nc(C)cc(C)n23)cc1,5,-1,-4,21*,0,4
COCCNc1cc(C)nc2c(-c3ccccc3OC)c(C)nn12,0,-1,-6,0,-3,1

# Screens from PubChem.
